Consider 13 molecules from ChEMBL document CHEMBL4118270, “Synthesis, in vitro and in silico studies of novel potent urease inhibitors: N-[4-({5-[(3-Un/substituted-anilino-3-oxopropyl)sulfanyl]-1,3,4-oxadiazol-2-yl}methyl)-1,3-thiazol-2-yl]benzamides” (Bioorg Med Chem, 2018).

One experiment deals with Urease (Helicobacter pylori, UniProt Q0PXQ5). Put plainly: Inhibition of Campylobacter pylori urease preincubated for 5 mins followed by urea addition measured after 10 mins by Berthelot assay. In a few lines: (§1)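 Modified Berthelot assay in pH 7.0 phosphate buffer. Sample and enzyme (0.135 units) are pre-incubated 5 min at 37 °C. Urea (20 mM stock) is added and incubated 10 min at 37 °C. […] IC50 is fitted from dilution series. Mean ± SEM, n = 3.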
Chain of Urease (Q0PXQ5 whole entry): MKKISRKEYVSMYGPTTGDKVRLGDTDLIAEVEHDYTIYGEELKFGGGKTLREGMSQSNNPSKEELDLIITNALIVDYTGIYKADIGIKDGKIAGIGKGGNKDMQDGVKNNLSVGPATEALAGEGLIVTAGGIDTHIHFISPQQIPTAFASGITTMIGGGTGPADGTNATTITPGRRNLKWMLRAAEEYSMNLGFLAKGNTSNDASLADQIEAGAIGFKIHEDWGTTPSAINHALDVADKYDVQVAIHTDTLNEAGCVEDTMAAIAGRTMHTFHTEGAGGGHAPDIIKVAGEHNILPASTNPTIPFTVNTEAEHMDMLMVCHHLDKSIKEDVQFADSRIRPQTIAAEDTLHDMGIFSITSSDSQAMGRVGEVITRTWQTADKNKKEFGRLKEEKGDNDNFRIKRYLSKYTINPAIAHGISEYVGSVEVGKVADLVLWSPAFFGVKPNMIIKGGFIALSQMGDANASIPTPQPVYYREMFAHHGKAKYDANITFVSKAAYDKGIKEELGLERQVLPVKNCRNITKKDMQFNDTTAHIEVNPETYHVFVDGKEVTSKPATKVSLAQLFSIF

The target of experiment [1] is Urease (Helicobacter pylori) (UniProt Q0PXQ5). Put plainly: Inhibition of Campylobacter pylori urease preincubated for 5 mins followed by urea addition measured after 10 mins by Berthelot assay relative to control. Set-up: concentration or dose not given beside the values. In a few lines:
as §1

pIC50: −log10 of the molar value.

Chain of Urease (Helicobacter pylori) (Q0PXQ5 as listed by the source): as the sequence (Q0PXQ5 whole entry) above

Take `CCc1ccc(NC(=O)CCSc2nnc(Cc3csc(NC(=O)c4ccccc4)n3)o2)cc1`: the pIC50 against Urease is 4.36. The molecule further registered an inhibition in experiment [1] of 74.2%. For `Cc1ccc(NC(=O)CCSc2nnc(Cc3csc(NC(=O)c4ccccc4)n3)o2)cc1C`, in that order: 4.47 and 76.5%.

In the case of `O=C(CCSc1nnc(Cc2csc(NC(=O)c3ccccc3)n2)o1)Nc1ccccc1`, the negative logarithm of the IC50 (pIC50) against Urease was 5.53. The inhibition in experiment [1] is 98.5%. At Urease, `Cc1ccc(C)c(NC(=O)CCSc2nnc(Cc3csc(NC(=O)c4ccccc4)n3)o2)c1` showed a negative-log IC50 (pIC50) of 4.82. In experiment [1], this molecule returned an inhibition of 77.9%. For `Cc1cccc(NC(=O)CCSc2nnc(Cc3csc(NC(=O)c4ccccc4)n3)o2)c1C`, in that order: 4.32 and 69.8%. Regarding `CCc1ccccc1NC(=O)CCSc1nnc(Cc2csc(NC(=O)c3ccccc3)n2)o1`, on Urease, the pIC50 is 5.59. Besides, the inhibition in experiment [1] stood at 98.7%. Regarding `NC(N)=S` [THIOUREA], the negative logarithm of the IC50 (pIC50) against Urease is 4.68.

In turn, `CCOc1ccc(NC(=O)CCSc2nnc(Cc3csc(NC(=O)c4ccccc4)n3)o2)cc1` gave a pIC50 against Urease of 4.63. Moreover, the inhibition in experiment [1] turned out to be 88.8%. `Cc1cc(C)cc(NC(=O)CCSc2nnc(Cc3csc(NC(=O)c4ccccc4)n3)o2)c1` had a negative logarithm of the IC50 (pIC50) against Urease of 4.28. In experiment [1], this molecule registered an inhibition of 64.8%. For `Cc1ccccc1NC(=O)CCSc1nnc(Cc2csc(NC(=O)c3ccccc3)n2)o1`, in that order: 5.13 and 98.2%. `Cc1ccc(NC(=O)CCSc2nnc(Cc3csc(NC(=O)c4ccccc4)n3)o2)cc1` showed a negative-log IC50 (pIC50) against Urease of 4.53. Besides, the inhibition in experiment [1] was 76.4%.

For the molecule `Cc1cccc(NC(=O)CCSc2nnc(Cc3csc(NC(=O)c4ccccc4)n3)o2)c1`, the negative logarithm of the IC50 (pIC50) at Urease was 4.91. The same molecule yielded an inhibition in experiment [1] of 84.8%. The molecule `Cc1cccc(C)c1NC(=O)CCSc1nnc(Cc2csc(NC(=O)c3ccccc3)n2)o1` gave a negative-log IC50 (pIC50) against Urease of 5.55. Also, the inhibition in experiment [1] was 98.5%.

As usually defined, the pIC50 is the IC50 on a negative log10 scale, so that one unit is a factor of ten. One may read the inhibition as the percentage by which the read-out fell short of the control.
